# Bioassay records (PubChem BioAssay)
# Hits are enriched below; roughly 3.2% of the tested compounds scored in any of these assays.
# rCAG binder-1 = binders of r(CAG) RNA repeats, primary screen, biochemical, fluorescence. r(CAG) RNA repeat, TO-PRO-1 dye displacement fluorescence. AID 651821, 2012. inhibition, % at 3 µM. 370,000 compounds, 1.3% hits;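 active = inhibition above the plate cutoff, the mean of all test compounds on that plate plus 3 SD, cut at about 35% in these data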;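 also: 0% = DMSO alone and 100% = 100 µM mitoxantrone as full dye displacement; higher means more dye released from RNA so lower well fluorescence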
# mABHD4 FP = ABHD4 inhibitors, primary screen, biochemical, fluorescence polarization, mouse; inhibition, % at 8.92 µM; (Lyso)-N-acylphosphatidylethanolamine lipase (Mus musculus), Q8VD66; AID 720543, 2013; 370,000 compounds, 0.54% hits; purified mABHD4, FP-Rh probe fluorescence polarization;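 active = inhibition exceeding the mean over every tested compound plus 3 SD, cut at about 30% in these data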;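 also: 0% = plate median of compound wells and 100% = S159A mutant with DMSO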
# Target sequence (Q8VD66 whole entry, looked up): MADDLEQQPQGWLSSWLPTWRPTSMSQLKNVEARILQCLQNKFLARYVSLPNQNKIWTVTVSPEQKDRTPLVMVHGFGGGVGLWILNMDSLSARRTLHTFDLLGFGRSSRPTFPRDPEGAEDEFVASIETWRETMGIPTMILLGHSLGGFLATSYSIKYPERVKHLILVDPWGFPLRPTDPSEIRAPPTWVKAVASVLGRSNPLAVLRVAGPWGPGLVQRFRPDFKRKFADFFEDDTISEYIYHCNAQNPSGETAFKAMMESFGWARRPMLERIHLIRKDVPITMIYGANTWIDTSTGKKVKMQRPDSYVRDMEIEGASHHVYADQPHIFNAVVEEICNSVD
#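 Test system: mABHD4 protein; Read-out basis: % inhibition; Incubation: 45 min + 60 min at 25 °C; Repeats: single replicate; Technique: fluorescence polarization with parallel and perpendicular emission, 525/598 nm; Compound: 8.92 µM, single dose; Benchmarks: full inhibition S159A mutant plus DMSO, zero as sample-well median.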
# HTRA1 inh = HTRA1 serine protease inhibitors, primary screen, biochemical, fluorescence polarization, HTS; Q92743; recombinant HTRA1, FP-rhodamine activity-based probe; inhibition, % at 5.96 µM; 340,000 compounds, 0.5% hits; in the data active = inhibition above about 36%;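 also: 0% = enzyme with DMSO and 100% = wells lacking enzyme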
# DAGLB inhibitor = DAGLB lipase inhibitors, primary screen, biochemical, fluorescence, HTS. Diacylglycerol lipase-beta (Homo sapiens), Q8NCG7. 340,000 compounds, 0.059% hits. AID 504411, 2011. inhibition, % at 5.17 µM. HEK293T DAGLB membrane lysate, EnzChek fluorogenic substrate; in the data active = inhibition above about 34%;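 also: 0% = enzyme with vehicle and 100% = wells lacking enzyme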
# PRMT1 inh = PRMT1 methyltransferase inhibitors, primary screen, biochemical, fluorescence polarization. 370,000 compounds, 1.3% hits. AID 652257, 2013. recombinant PRMT1, activity-based probe fluorescence polarization. Protein arginine N-methyltransferase 1 (Homo sapiens), Q99873. inhibition, % at 2.79 µM;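 active = inhibition above about 21% made by adding two undisclosed values, limit read from the data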
# Target sequence (Q99873 whole entry, looked up): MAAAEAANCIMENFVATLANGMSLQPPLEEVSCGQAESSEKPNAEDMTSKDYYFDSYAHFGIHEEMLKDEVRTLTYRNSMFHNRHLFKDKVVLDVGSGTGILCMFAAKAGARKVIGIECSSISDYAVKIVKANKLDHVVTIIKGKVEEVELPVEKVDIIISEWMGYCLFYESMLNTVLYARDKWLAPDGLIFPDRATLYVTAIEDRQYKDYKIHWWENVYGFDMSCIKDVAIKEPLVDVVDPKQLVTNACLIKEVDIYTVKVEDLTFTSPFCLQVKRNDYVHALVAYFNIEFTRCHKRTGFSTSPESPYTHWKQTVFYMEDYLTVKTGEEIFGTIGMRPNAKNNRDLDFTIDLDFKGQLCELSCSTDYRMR
# LEDGF integ inh = blockers of LEDGF/p75-dependent integrase strand transfer – biochemical, TR-FRET, high throughput, primary screen. TR-FRET IN-LEDGF/p75 DNA integration, Eu/Cy5. inhibition, % at 3.7 µM. 370,000 compounds, 0.64% hits. AID 743269, 2014;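 active = inhibition above the screen-wide mean plus 3 SD, cut at about 13% in these data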;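 also: signal is the Cy5 over europium emission ratio at 671 and 618 nm; 0% = plate median of compound wells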
# rCAG bind conf = small molecules binding CAG repeat RNA – biochemical, fluorescence, confirmation | shares compounds with rCAG binder-1 | 4,300 compounds, 70% hits | inhibition, % at 3 µM | r(CAG) RNA repeat, TO-PRO-1 dye displacement fluorescence;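 active = inhibition above a per-plate cutoff, the mean inhibition of sample wells plus 3 SD, cut at about 35% in these data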;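 also: loss of TO-PRO-1 fluorescence as compound displaces dye from 1x1 AA loop RNA; 0% = DMSO only wells and 100% = 100 µM mitoxantrone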
# dCAG dye counter = displacement of TO-PRO-1 from CAG DNA duplex, counter-screen for rCAG RNA repeat binder project, biochemical, fluorescence, TO-PRO-1 dye, d(CAG) DNA oligo; inhibition, % at 3 µM; AID 652068, 2013; d(CAG) DNA oligo TO-PRO-1 dye displacement; 4,300 compounds, 94% hits; shares compounds with rCAG binder-1;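 active = inhibition above its plate's cutoff, the mean test-well inhibition plus 3 SD, cut at about 4.8% in these data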;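 also: 0% = DNA dye mix with DMSO and 100% = 100 µM mitoxantrone; hits displace the dye from DNA and so lower well fluorescence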
# DNA CAG DR = inhibitors of DNA CAG/GTC TO-PRO-1 complex, dose response, counter-screen for rCAG RNA repeat binder project, biochemical, fluorescence, TO-PRO-1 dye | shares compounds with rCAG binder-1 | DNA CAG/GTC duplex TO-PRO-1 dye displacement fluorescence | IC50, µM | 250 compounds, 20% hits | AID 686960, 2013; in the data active = IC50 below about 10 µM
# dCAG TOPRO ctr = TO-PRO-1 dye complex inhibitors on d(CAG) DNA, dose response, counter-screen, biochemical, fluorescence, late stage; AID 720649, 2013; d(CAG) DNA duplex TO-PRO-1 dye displacement; IC50, µM; shares compounds with rCAG binder-1; 30 compounds, 80% hits
# rCAG binder-2 = molecules binding r(CAG) RNA repeats, late stage dose response, late-stage follow-up, biochemical, fluorescence, dose response, powder samples; shares compounds with rCAG binder-1; r(CAG) RNA TO-PRO-1 dye displacement; IC50, µM; 30 compounds, 100% hits; AID 720651, 2013
# An asterisk follows results filed as active; i = inactive; nt = no result shown. Unless noted, no rule for the calls is given here.
SMILES,rCAG binder-1,mABHD4 FP,HTRA1 inh,DAGLB inhibitor,PRMT1 inh,LEDGF integ inh,rCAG bind conf,dCAG dye counter,others
CCOc1cccc(NC(=O)CSc2sc3c(O)cc(=O)[nH]c3c2C#N)c1,38.7*,-3.6,-45.8,4.7,6.0,-1.3,23.4,9.4*,
CCc1ccc(NC(=O)CSc2nc3c(c(=O)n(C)c(=O)n3C)n2C)cc1,-0.4,3.2,-2.2,-0.6,-0.1,-3.9,nt,nt,
CC1CCc2c(sc(Nc3nc4c(F)cccc4s3)c2C(N)=O)C1 (stereo unspecified),42.3*,-2.6,-8.6,-2.4,23.1*,-3.0,25.5,14.0*,
O=C(O)COc1ccc(NC(=O)c2ccc3c(c2)C(=O)N(Cc2ccccc2)C3=O)cc1,47.0*,-3.6,-4.8,2.0,0.5,-2.2,27.9,6.2*,
Cc1ccc(-n2c(SCC(=O)Nc3ccc(S(=O)(=O)Nc4cc(C)nc(C)n4)cc3)nnc2-c2cccs2)cc1,43.1*,-4.3,nt,nt,5.3,2.0,41.6*,11.2*,
CC1=C(C#N)c2nc(N)c(C#N)c(C)c2/C1=C\c1ccc(-c2ccccc2C(=O)O)o1,46.2*,19.0,20.4,21.3,14.6,10.1,69.4*,32.1*,DNA CAG DR=i;dCAG TOPRO ctr=2.83*;rCAG binder-2=1.11*
Cc1noc(C)c1C(=O)NC(C)C1CCCO1 (stereo unspecified),-1.0,1.2,-2.1,0.0,3.4,-2.1,nt,nt,
COc1ccc(-c2ccc3c(c2)C2CC3CCN2C(=O)C(C)(C)C)cc1 (stereo unspecified),-0.5,-5.5,-16.4,-2.6,1.9,-4.5,nt,nt,
C[C@@H]1OCN(C)[C@H]2C[C@H]3c4[nH]c5cccc(-c6ccc7c(c6)OCO7)c5c4CCN3C[C@@H]12,8.7,13.9,nt,nt,0.1,-2.6,nt,nt,
Cc1cc(C)cc(NC2=CC(=O)CC(c3ccco3)C2)c1 (stereo unspecified),-1.4,8.4,-3.1,-0.2,2.2,3.9,nt,nt,
O=C(O)CCC(=O)Nc1ccc(-c2csc(Nc3cccc4ccccc34)n2)cc1,49.4*,21.6,-9.8,-3.8,0.6,-4.3,49.0*,18.0*,
O=C(c1c(O)cc(O)cc1O)C1c2c(cc(O)c3c2O[C@H](c2ccc(O)cc2)[C@@H](O)C3)OC1c1ccc(O)cc1 (stereo partly specified),37.2*,-27.2,16.0,5.9,6.0,10.1,45.0*,15.7*,
CC1(C)C(=O)NCCN1C(=O)c1ccc2nc(Cc3ccccc3F)oc2c1,-4.0,2.4,-0.6,-0.3,-5.5,-1.3,nt,nt,
COC(=O)C(Cc1ccc(OC(=O)c2ccc(C(F)(F)F)cc2)cc1)N1Cc2ccccc2C1=O (stereo unspecified),nt,nt,-27.1,-3.7,nt,nt,nt,nt,
Cc1ccc(C)c(NC(=O)CSc2nc3nc(-c4cccs4)cc(C(F)(F)F)c3c(=O)[nH]2)c1,57.8*,-39.3,-66.6,13.8,-1.6,2.1,82.9*,47.0*,
COc1ccc(NC(=O)CSc2nnc(CC(=O)Nc3ccc(F)cc3)n2C)cc1,0.8,-4.0,7.2,-1.3,-5.8,-0.7,nt,nt,
Cc1cc(/C=C2\C(=N)N3N=C(S(C)(=O)=O)SC3=NC2=O)c(C)n1Cc1ccccc1,65.8*,-10.1,-11.6,4.9,-2.9,1.7,89.0*,61.6*,
COc1ccc2nc(Nc3nc4cc5c(cc4s3)OCO5)sc2c1,44.1*,11.7,13.2,1.6,3.8,-3.4,31.8,19.6*,
Cn1c(=O)cc(OCCCC(=O)NCc2ccc(F)cc2Cl)c2ccccc21,0.1,-0.3,-5.1,2.5,1.1,-0.5,nt,nt,
Cc1ccc(Cc2cnc(N3C(=N)SC(c4ccccc4)C3=O)s2)cc1 (stereo unspecified),64.3*,-30.7,-15.8,20.0,-0.6,2.6,68.9*,23.2*,
O=C(O)CN1C(=O)/C(=C\c2cccc(OCc3ccc(Cl)cc3Cl)c2)SC1=S,78.6*,-24.8,-112.0,13.9,2.6,6.2,85.3*,57.5*,
NC(c1csc(NC(=O)Nc2ccc(OC(F)(F)F)cc2)n1)C1CCCCC1 (stereo unspecified),40.0*,3.5,nt,nt,-0.2,4.4,25.4,4.0,
CCOC(=O)c1c(-c2ccc(OC)cc2)csc1NC(=O)CCN1C(=O)c2ccccc2C1=O,nt,nt,-25.3,-8.6,nt,nt,nt,nt,
N=C1SC(c2ccccc2)C(=O)N1c1ncc(Cc2ccccc2)s1 (stereo unspecified),44.6*,-2.6,-6.4,21.8,-3.5,0.5,56.6*,19.0*,
COc1ccc(Oc2c(C)nc(SCC(=O)c3ccc(Cl)cc3)[nH]c2=O)cc1,26.3,8.6,-8.3,4.3,-1.4,5.3,nt,nt,
SMILES,rCAG binder-1,mABHD4 FP,HTRA1 inh,DAGLB inhibitor,PRMT1 inh,LEDGF integ inh,rCAG bind conf,dCAG dye counter,others
CC(=O)c1ccc(NC(=O)c2ccc(N3CCCC3=O)cc2)cc1,-0.6,-1.5,-3.6,2.1,-3.1,1.9,nt,nt,
Cc1c(Cc2ccccc2)c(=O)oc2cc(OCc3nn[nH]n3)ccc12,38.3*,-9.3,-15.1,4.9,-0.2,2.9,35.6*,9.1*,
Cc1nc2c(C)cccn2c(=O)c1NC(=O)c1cccc2ccccc12,-0.2,4.7,-3.6,-2.3,-0.2,-2.0,nt,nt,
CN(Cc1c(F)cccc1Cl)C(=O)c1ccc(NC(=O)CC2SC(N3CCCCC3)=NC2=O)cc1 (stereo unspecified),-0.7,-10.3,-1.4,-1.3,-1.6,4.8,nt,nt,
NC1=NC(=O)/C(=C\c2ccc(-c3ccc(Cl)cc3)o2)S1,47.8*,-12.1,-13.2,-7.9,1.7,-2.2,22.1,8.6*,
CC1(C(=O)NS(=O)(=O)Cc2cccc(Cl)c2)CCN1C(=O)Cc1ccc(-c2ccccc2)cc1 (stereo unspecified),72.1*,-4.4,nt,nt,-4.1,-0.4,70.0*,29.4*,DNA CAG DR=i
